The results in this text go back to paper PMC3442410 (Molecular Biology of the Cell, 2012).

Residue numbers refer to the chain shown, from its start.

In assay [1] the target is T1, OSBP (Oryctolagus cuniculus, UniProt P16258).
T1 sequence (P16258 1-809): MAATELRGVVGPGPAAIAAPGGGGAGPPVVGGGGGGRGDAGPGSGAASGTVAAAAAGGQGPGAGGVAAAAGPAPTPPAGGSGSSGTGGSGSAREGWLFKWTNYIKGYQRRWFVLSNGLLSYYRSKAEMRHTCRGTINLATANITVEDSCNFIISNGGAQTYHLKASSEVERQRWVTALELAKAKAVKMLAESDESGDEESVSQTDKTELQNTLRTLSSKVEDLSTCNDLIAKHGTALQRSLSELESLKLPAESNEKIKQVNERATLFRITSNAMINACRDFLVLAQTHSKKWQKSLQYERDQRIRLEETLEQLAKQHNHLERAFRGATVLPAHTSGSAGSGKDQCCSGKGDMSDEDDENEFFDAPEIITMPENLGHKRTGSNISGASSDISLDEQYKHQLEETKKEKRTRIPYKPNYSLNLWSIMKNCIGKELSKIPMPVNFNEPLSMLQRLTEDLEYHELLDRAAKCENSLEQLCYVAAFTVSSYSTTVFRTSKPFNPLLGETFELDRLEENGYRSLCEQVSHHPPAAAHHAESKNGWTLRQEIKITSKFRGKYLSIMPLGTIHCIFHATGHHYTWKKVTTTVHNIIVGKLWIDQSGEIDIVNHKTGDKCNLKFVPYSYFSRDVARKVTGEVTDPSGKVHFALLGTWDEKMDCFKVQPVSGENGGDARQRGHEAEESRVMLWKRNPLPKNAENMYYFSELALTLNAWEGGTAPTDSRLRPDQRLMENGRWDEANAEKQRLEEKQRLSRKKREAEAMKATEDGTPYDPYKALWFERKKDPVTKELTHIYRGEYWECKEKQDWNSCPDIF
In words: Specific binding of [3H]25OH by purified OSBP. Details: species or system rabbit. The method in brief: (§1)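 His-tagged (C-terminal V5-His) rabbit OSBP or mutant expressed in Sf21 cells by baculovirus, purified and kept in Tris-HCl pH 7.4/250 mM NaCl. 12 pmol protein incubated with [3H]25OH in 10 mM HEPES pH 7.4, 100 mM KCl, 2% polyvinyl alcohol at 4°C, 16 h. Charcoal-dextran added for 30 min, then spun 10,000 × g, 10 min. Supernatant bound sterol counted by scintillation. Specific binding is total minus binding with 40-fold excess unlabeled 25OH.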

In another assay the target is T2, OSBP-S381A (Oryctolagus cuniculus, UniProt P16258, S381A).
T2 sequence (P16258 1-809 S381A): T1 sequence (P16258 1-809) with S381A
In words: Specific binding of [3H]25OH by purified OSBP-S381A. More on the design: species or system rabbit. The gist of the method:
as §1

A further assay addresses T3, OSBP-S3E (Oryctolagus cuniculus, UniProt P16258, S381E/S384E/S387E).
T3 sequence (P16258 2-809 S381E/S384E/S387E limits assumed): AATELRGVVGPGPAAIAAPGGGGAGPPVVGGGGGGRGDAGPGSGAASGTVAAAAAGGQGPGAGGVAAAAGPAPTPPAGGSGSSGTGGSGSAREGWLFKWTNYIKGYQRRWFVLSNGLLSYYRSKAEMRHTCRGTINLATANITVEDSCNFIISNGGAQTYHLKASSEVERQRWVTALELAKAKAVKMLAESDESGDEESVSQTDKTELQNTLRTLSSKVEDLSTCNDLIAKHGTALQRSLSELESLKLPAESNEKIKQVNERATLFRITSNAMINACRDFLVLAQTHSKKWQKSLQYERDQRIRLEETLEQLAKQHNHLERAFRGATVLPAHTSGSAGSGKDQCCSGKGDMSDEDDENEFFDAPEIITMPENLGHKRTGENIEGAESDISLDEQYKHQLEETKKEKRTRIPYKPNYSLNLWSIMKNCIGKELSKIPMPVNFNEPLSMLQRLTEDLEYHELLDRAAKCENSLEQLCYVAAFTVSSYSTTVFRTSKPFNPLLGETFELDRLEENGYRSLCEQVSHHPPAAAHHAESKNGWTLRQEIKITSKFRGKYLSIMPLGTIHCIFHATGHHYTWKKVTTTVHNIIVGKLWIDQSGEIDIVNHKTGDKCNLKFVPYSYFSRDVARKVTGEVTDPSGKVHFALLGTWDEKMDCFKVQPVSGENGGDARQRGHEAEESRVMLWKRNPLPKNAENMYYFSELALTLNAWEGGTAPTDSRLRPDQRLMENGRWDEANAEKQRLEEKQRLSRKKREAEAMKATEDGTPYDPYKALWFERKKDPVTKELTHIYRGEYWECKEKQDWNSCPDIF
The experiment in a line: Specific binding of [3H]25OH by purified OSBP-S3E. More on the design: species or system rabbit. The method in brief: as §1

Another assay addresses T4, OSBP-S5E (Oryctolagus cuniculus, UniProt P16258, S381E/S384E/S387E/S388E/S391E).
T4 sequence (P16258 1-809 S381E/S384E/S387E/S388E/S391E): T1 sequence (P16258 1-809) with S381E, S384E, S387E, S388E, S391E
In words: Specific binding of [3H]25OH by purified OSBP-S5E. Details: species or system rabbit. The method in brief: as §1

The test system of another assay is SM synthesis. The experiment in a line: 25OH-activated SM synthesis. It is filed as cell-based, CHO cells. Particulars: 25OH 6 μM, 6 h. The method in brief:
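OSBP-deficient CHO cells (stable lentiviral shOSBP) grown in DMEM with 5% fetal calf serum, transiently transfected for 48 h (Lipofectamine 2000) with OSBP constructs carrying three silent shRNA-resistant mutations. Cells then treated with 25OH (6 μM) or solvent control for 6 h. SM and ceramide synthesis measured by [3H]serine incorporation. Mean and SEM of three experiments.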

For assay [2], the target named is T1, OSBP. In words: Direct extraction of radiolabeled PI or PI. The following applies: OSBP 50 pmol; liposomes with 0.5 mol% [32P]PI(4)P; compared with [3H]PI. Format: binding, rabbit.
The mark [3] stands for this setting: [3H]25OH, 12 pmol protein, 4°C, 16 h.

By Kd is commonly meant the constant that tells how readily two partners part at equilibrium. A low value points to higher affinity. Consider `C[C@H](CCCC(C)(C)O)[C@H]1CC[C@H]2[C@@H]3CC=C4C[C@@H](O)CC[C@]4(C)[C@H]3CC[C@]12C` [25OH, 25-hydroxycholesterol], for which the Kd came to 28 ± 5 nM at OSBP [1], 51 ± 12 nM on OSBP-S381A, 58 ± 14 nM at OSBP-S3E and 35 ± 9 nM on OSBP-S5E. The Bmax on OSBP [1] (setting [3]) is on record as 0.63 ± 0.05; at OSBP-S381A (setting [3]), 0.68 ± 0.11; on OSBP-S3E (setting [3]), 0.49 ± 0.15. For the same compound, the “binding capacity (Bmax)” value on OSBP-S5E (setting [3]) is on record as 2.0 ± 0.26. The “activation of SM synthesis” value came out at 2.5 fold in the assay with SM synthesis (deficient CHO cells expressing S381A/S3A, S5E/S3D or S5E/S3A double mutants) and 2.5 fold in the assay with SM synthesis (deficient CHO cells expressing wild-type OSBP).

On to “phosphatidylinositol 4-phosphate [PI(4)P]”, for which the “extraction from liposomes into supernatant” value on OSBP [2] is “extracted significantly more”.
